According to ChEMBL document CHEMBL2424614, “A novel p-terphenyl derivative inducing cell-cycle arrest and apoptosis in MDA-MB-435 cells through topoisomerase inhibition” (Eur J Med Chem, 2013):
The source made the active and inactive calls. The calls are words filed in the database; no cut-off is given here.

Legend:
[1] = tested on: MDA-MB-435; assay: Induction of DNA damage in human MDA-MB-435 cells assessed as phosphorylation of ATM at Ser1981 at 10 uM after 12 hrs by Western blotting analysis; type: functional, cell-based
How it was run: (§1)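 Treated MDA-MB-435 cells lysed in ice-cold Tris-HCl pH 7.4 buffer with Triton, phosphatase and protease inhibitors. Lysates clarified, boiled in SDS loading buffer, run on 8-12% SDS-PAGE and blotted. Membranes blocked in 5% skim milk, probed with primary antibodies, then peroxidase secondaries with ECL detection. β-actin as loading control.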

[2] = tested on: MDA-MB-435; assay: Induction of DNA damage in human MDA-MB-435 cells assessed as phosphorylation of H2AX at Ser139 at 10 uM after 12 hrs by Western blotting analysis; type: functional, cell-based; how it was run: as §1
[3] = tested on: MDA-MB-435; assay: Induction of DNA damage in human MDA-MB-435 cells assessed as phosphorylation of p53 at Ser15 at 10 uM after 12 hrs by Western blotting analysis; type: functional, cell-based; how it was run: as §1
[4] = organism: Bos taurus; assay: Inhibition of calf thymus DNA topoisomerase 1-mediated relaxation of supercoiled pBR322 DNA at 100 uM after 30 mins by Agarose gel electrophoresis
How it was run: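 Relaxation assay with 0.5 µg supercoiled pBR322 and 1 unit calf thymus Topo I, 20 µL. Buffer: 10 mM Tris–HCl pH 7.9, 150 mM NaCl, 0.1% BSA, 1 mM spermidine, 5% glycerol. Incubated 37 °C for 30 min; stopped with sarcosyl stop solution. 1% agarose gel, 5 V/cm, 2 h, TAE; ethidium bromide stain (0.5 µg/mL), UV. DMSO stocks. At least duplicate.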

[5] = tested on: Calf thymus DNA; assay: Induction of DNA intercalation activity of calf thymus DNA topoisomerase 1 assessed as unwinding of pBR322 DNA at 100 uM after 30 mins by Agarose gel electrophoresis; type: nucleic-acid assay; settings: Bos taurus
How it was run: (§2)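 Relaxed pBR322 made by treating supercoiled plasmid with excess Topo I (10 units), then proteinase K digestion at 37 °C, phenol-chloroform extraction and ethanol precipitation. Relaxed DNA incubated with compound at 37 °C for 30 min; stopped with gel loading buffer. Run on 1% agarose, TAE, 5 V/cm for 2 h; stained with ethidium bromide 0.5 µg/mL, viewed under UV.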

[6] = tested on: Calf thymus DNA; assay: Induction of DNA intercalation activity of calf thymus DNA topoisomerase 1 assessed as unwinding of pBR322 DNA at 10 ug/ml after 30 mins by Agarose gel electrophoresis; type: nucleic-acid assay; settings: Bos taurus; how it was run: as §2
[7] = tested on: MDA-MB-435; assay: Cytotoxicity against human MDA-MB-435 cells assessed as growth inhibition at 100 uM after 72 hrs by MTT assay
[8] = target: DNA topoisomerase 2-alpha (Homo sapiens) (UniProt P11388); assay: Inhibition of recombinant human DNA topoisomerase 2-alpha-mediated relaxation of supercoiled pBR322 DNA at 100 uM after 30 mins by Agarose gel electrophoresis
How it was run: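 Relaxation assay with 0.5 µg supercoiled pBR322 and 1 unit recombinant human Topo IIα, 20 µL. Incubated 30 min at 30 °C; stopped with 7 mM EDTA. 1% agarose gel, 5 V/cm, 2 h, TAE; ethidium bromide stain, UV. DMSO stocks. At least duplicate.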

[9] = target: DNA topoisomerase 2-alpha (Homo sapiens) (UniProt P11388); assay: Inhibition of recombinant human DNA topoisomerase 2-alpha assessed as supression of kDNA decatenation at 100 uM after 30 mins by agarose gel electrophoresis
How it was run: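 ATP-dependent decatenation assay: 0.20 µg kDNA with 2 units Topo IIα at 37 °C for 30 min, 20 µL. Buffer: 50 mM Tris pH 8.0, KCl, 10 mM MgCl₂, 0.5 mM ATP, 0.5 mM DTT, 30 µg/mL BSA. Stopped with 10% SDS. Agarose gel scored for kDNA versus released minicircles.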

[10] = tested on: LNCaP; assay: Cytotoxicity against human LNCAP cells assessed as growth inhibition after 72 hrs by MTT assay; type: functional, cell-based
How it was run: (§3)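 MTT assay: cells treated in triplicate with a range of concentrations for 72 h at 37 °C, 5% CO2. Medium replaced, MTT (5 mg/mL) added for 4 h, then SDS/isobutanol/HCl solubiliser overnight. Absorbance read at 590 nm. Inhibition calculated against control and blank wells; IC50 is concentration giving 50% growth inhibition; three independent experiments.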

[11] = tested on: MDA-MB-435; assay: Cytotoxicity against human MDA-MB-435 cells assessed as growth inhibition after 72 hrs by MTT assay; type: functional, cell-based; how it was run: as §3
[12] = tested on: A549; assay: Cytotoxicity against human A549 cells assessed as growth inhibition after 72 hrs by MTT assay; type: functional, cell-based; how it was run: as §3
[13] = tested on: Calf thymus DNA; assay: Induction of DNA intercalation activity of calf thymus DNA topoisomerase 1 assessed as unwinding of pBR322 DNA at 2 ug/ml after 30 mins by Agarose gel electrophoresis; type: nucleic-acid assay; settings: Bos taurus; how it was run: as §2

DNA topoisomerase 2-alpha (Homo sapiens), sequence (P11388 whole entry): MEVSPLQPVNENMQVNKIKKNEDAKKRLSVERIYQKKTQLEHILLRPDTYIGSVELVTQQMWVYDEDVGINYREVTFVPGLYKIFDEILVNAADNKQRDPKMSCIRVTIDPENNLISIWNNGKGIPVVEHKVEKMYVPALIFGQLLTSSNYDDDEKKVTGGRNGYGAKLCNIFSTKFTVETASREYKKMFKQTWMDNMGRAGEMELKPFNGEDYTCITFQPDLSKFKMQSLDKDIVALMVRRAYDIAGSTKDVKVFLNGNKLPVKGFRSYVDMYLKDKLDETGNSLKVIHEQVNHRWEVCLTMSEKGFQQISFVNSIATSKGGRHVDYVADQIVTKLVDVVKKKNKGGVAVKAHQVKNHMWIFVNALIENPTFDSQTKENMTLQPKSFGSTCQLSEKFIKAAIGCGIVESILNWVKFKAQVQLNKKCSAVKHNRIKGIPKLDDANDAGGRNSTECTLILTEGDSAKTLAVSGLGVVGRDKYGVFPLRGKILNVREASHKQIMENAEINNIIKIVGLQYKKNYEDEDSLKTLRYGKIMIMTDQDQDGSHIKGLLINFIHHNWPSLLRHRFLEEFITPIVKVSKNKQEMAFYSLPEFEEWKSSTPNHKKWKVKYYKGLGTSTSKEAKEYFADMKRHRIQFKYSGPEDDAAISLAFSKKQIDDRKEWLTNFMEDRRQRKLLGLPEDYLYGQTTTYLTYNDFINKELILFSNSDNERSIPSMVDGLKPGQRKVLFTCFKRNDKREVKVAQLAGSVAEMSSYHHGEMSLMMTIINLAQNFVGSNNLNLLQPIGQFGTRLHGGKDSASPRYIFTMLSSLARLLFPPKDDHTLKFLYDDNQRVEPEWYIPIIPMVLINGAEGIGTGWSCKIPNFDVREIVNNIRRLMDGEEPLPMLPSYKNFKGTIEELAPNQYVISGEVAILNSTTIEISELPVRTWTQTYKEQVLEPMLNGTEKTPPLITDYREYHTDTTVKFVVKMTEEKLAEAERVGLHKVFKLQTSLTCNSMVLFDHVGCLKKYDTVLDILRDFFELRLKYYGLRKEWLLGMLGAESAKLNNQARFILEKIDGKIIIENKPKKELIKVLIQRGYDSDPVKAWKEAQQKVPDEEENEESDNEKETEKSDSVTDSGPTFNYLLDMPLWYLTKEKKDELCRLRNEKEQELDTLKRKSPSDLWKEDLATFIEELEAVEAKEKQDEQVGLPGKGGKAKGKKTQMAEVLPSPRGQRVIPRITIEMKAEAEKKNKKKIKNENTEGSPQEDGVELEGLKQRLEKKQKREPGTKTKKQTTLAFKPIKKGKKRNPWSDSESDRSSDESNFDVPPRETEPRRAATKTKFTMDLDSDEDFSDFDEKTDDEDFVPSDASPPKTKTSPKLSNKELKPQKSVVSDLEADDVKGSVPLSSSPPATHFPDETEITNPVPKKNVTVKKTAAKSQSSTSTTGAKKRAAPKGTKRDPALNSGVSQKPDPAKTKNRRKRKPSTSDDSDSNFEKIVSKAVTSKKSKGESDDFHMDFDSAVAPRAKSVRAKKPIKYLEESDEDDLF

Row | SMILES | inhibition [4] | inhibition [8] | inhibition [9] | further results
1 | COc1cc([C@@H]2c3cc4c(cc3[C@@H](O[C@@H]3O[C@@H]5CO[C@@H](C)O[C@H]5[C@H](O)[C@H]3O)[C@H]3COC(=O)[C@H]23)OCO4)cc(OC)c1O | – | – | – | Activity [1]: Active; Activity [2]: Active; Activity [3]: Active
2 | CC[C@@]1(O)C(=O)OCc2c1cc1n(c2=O)Cc2cc3c(O)cccc3nc2-1 | Active | – | – | Activity [5]: inactive
3 | CC[N+](C)(CC)CCC[n+]1c(-c2ccccc2)c2cc(N)ccc2c2ccc(N)cc21 | – | – | – | Activity [6]: Active
4 | COc1ccc(-c2cc(OC)c(-c3ccc(OC)c(OC)c3)c(OC)c2)cc1 | inactive | inactive | inactive | Activity [7]: inactive
5 | Oc1ccc(-c2ccc(-c3ccc(O)c(O)c3)c(O)c2)cc1 | inactive | – | Active | growth inhibition (GI) [10]: Active; growth inhibition (GI) [11]: Active; growth inhibition (GI) [12]: Active
6 | Oc1ccc(-c2ccc(-c3ccc(O)c(O)c3)c(O)c2O)cc1 | inactive | – | Active | growth inhibition (GI) [10]: Active; growth inhibition (GI) [11]: Active; growth inhibition (GI) [12]: Active
7 | COc1ccc(-c2ccc(-c3ccc(OC)c(OC)c3)c(OC)c2)cc1 | inactive | inactive | inactive | Activity [7]: inactive
8 | COc1ccc(-c2ccc(-c3ccc(O)cc3)c(OC)c2OC)cc1OC | inactive | inactive | inactive | –
9 | CC[n+]1c(-c2ccccc2)c2cc(N)ccc2c2ccc(N)cc21 | – | – | – | Activity [13]: Active
10 | COc1ccc(-c2ccc(-c3ccc(O)cc3)cc2)cc1OC | inactive | inactive | inactive | –
11 | Oc1ccc(-c2cc(O)c(-c3ccc(O)c(O)c3)c(O)c2)cc1 | Active | – | Active | growth inhibition (GI) [10]: Active; growth inhibition (GI) [11]: Active; growth inhibition (GI) [12]: Active
